CDK5 inh: blocks human CDK5/p35 kinase activity. Q00535+Q15078. Recombinant CDK5/p35, ADP-Glo luminescence, 60 min. inhibition, % at 10 µM. 330,000 compounds, 0.01% hits. AID 488839;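 active means highest replicate inhibition of at least 50% and at least 75% of replicates reaching 50%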;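 further: plate controls were DMSO neutral control for no effect and GW8510 at 10 µM for full effect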
Dyrk1A ADPGlo: blocks rat Dyrk1A kinase activity; Q63470; ADP-Glo luminescence, NFATc1 peptide; inhibition, % at 12.5 µM; 310,000 compounds, 0.43% hits; AID 504441; in the data active means inhibition above about 50%;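 further: plate controls were vehicle with enzyme for no effect and no enzyme for full effect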
GSK3B inh: inhibitors of human GSK3beta kinase; 300,000 compounds, 0.038% hits; AID 2097; GST-GSK3beta kinase, ADP-Glo luminescence, 60 min; active compounds read low; activity score (negative = inhibition), % at 10 µM;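 active means more than half of replicate wells score below -50%, meaning over 50% inhibition versus plate controls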;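 further: 0% = median DMSO wells and -100% = median GW8510 positive control wells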
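Test system: GST-tagged human GSK3beta kinase, cell-free; evaluation: activity score scaled between in-plate DMSO and GW8510 controls; measured by: ADP-Glo luminescence; incubation: 60 min reaction, RT; benchmarks: DMSO and 20 µM GW8510; reagent: peptide substrate plus 25 µM ATP (final); medium: Tris/MgCl2 kinase buffer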
GSK3 alpha inh: blocks human GSK-3 alpha kinase. ADP-Glo luminescence, 60 min. inhibition, % at 10 µM. 320,000 compounds, 0.1% hits. AID 2650;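 active means more than half of replicates show inhibition above 20%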;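 further: GST-tagged GSK-3 alpha with peptide substrate and 25 µM ATP; 0% = DMSO neutral wells and 100% = GW8510 positive control wells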
Target sequence (P49840 whole entry, looked up): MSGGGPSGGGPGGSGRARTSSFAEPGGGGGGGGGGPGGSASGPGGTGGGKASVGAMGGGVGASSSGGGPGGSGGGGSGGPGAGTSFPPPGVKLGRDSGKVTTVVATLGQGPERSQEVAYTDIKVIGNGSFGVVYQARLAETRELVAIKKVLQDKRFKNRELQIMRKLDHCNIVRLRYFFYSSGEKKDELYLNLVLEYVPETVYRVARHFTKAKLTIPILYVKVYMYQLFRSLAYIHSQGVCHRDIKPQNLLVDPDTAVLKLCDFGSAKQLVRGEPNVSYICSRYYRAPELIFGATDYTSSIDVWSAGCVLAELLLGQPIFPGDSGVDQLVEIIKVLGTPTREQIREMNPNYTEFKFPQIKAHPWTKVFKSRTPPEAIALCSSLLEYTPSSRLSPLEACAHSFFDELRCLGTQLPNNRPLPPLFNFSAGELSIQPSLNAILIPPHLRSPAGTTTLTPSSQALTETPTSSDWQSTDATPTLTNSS
STK33 kinase inh: human STK33 kinase inhibition; AID 2661; 320,000 compounds, 0.073% hits; purified STK33, MBP phosphorylation, ADP-Glo luminescence; Q9BYT3; inhibition, % at 10 µM;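 active means inhibition at or above 25%, using the most active replicate where run in duplicate; inactive means inhibition below 25%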
ADP-Glo artifact: interferes with ADP-Glo luciferase readout without Dyrk1A. 1,300 tested, under 10 active. AC50, µM (titrated, usually from 12 µM), for inactives: at the top dose activity change, negative = inhibition. ADP-Glo luciferase artifact assay, no Dyrk1A, luminescence. AID 588348. shares compounds with Dyrk1A ADPGlo;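 active means fitted half-maximal dose AC50 no more than ten times the top valid tested dose, with luminescence dropping as dose rises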
* = called active by the depositor; . = no result shown. The entries come from a sample that favours hits as a whole.

SMILES	CDK5 inh	Dyrk1A ADPGlo	GSK3B inh	GSK3 alpha inh	STK33 kinase inh	ADP-Glo artifact
COc1ccc2c(=O)cc(-c3ccccc3F)oc2c1	-3	20	-3	6	3	.
O=C(CCSc1nnc2scc(-c3ccccc3)n12)NCc1ccc2c(c1)OCO2	1	1	-1	-3	0	.
COc1ccc(-c2cc(NCCc3ccncc3)n3ncnc3n2)cc1	0	51*	1	18	0	5%
O=C(CSc1nc2[nH]ncc2c(=O)n1-c1ccccc1)NCc1cccs1	1	-5	-3	5	0	.
C=CCSc1nc(NC)c2sccc2n1	1	58*	1	8	2	3%
Cc1cc(=O)oc2ccc(OC(=O)c3cccc(S(=O)(=O)N4CCOCC4)c3)cc12	0	54*	-1	1	1	5%
O=C(CSc1nc(-c2ccco2)cc(C(F)(F)F)n1)NCCCn1ccnc1	3	58*	4	0	1	8%
Cc1ccc(C(C)C)c(OCC(=O)NNC(=O)Cn2[nH]c(=O)c3ccccc3c2=O)c1	0	3	.	0	-1	.
COc1cc(/C=N/Nc2cc(C)nc(N)n2)ccc1O	2	8	2	0	2	.
C=C(C)[C@@H](O)COc1c2ccoc2cc2oc(=O)ccc12	1	59*	.	6	2	8%
COc1ccc(N2CCN(C(=O)c3ccc(CNS(=O)(=O)c4cccc(OC)c4)cc3)CC2)cc1	-2	0	-2	-4	-1	.
CN(C)Cc1c(C(=O)N/N=C/c2ccoc2)nnn1-c1nonc1N	2	25	-1	0	1	.
C[C@@H]1O[C@@H](O[C@H]2[C@H](O)[C@@H](O)[C@H](Oc3c(-c4ccc(O)cc4)oc4cc(O)cc(O)c4c3=O)O[C@@H]2CO)[C@H](O)[C@H](O)[C@H]1O	2	6	.	-3	2	.
Cc1cccc(CNc2ncnc3ccc(-c4ccoc4)cc23)c1	6	66*	.	-3	0	14%
COc1ccc2c(c1)C(=NN)c1cc(OC)ccc1-2	0	79*	-3	1	5	6%
C[C@@H]1O[C@@H](OC[C@H]2O[C@@H](Oc3c(-c4ccc(O)c(O)c4)oc4cc(O)cc(O)c4c3=O)[C@H](O)[C@@H](O)[C@@H]2O)[C@H](O)[C@H](O)[C@H]1O	0	77*	-32	27	1	10%
CC(C)(C)CC(=O)NCCc1csc(-c2ccccc2)n1	2	1	1	-1	1	.
Oc1ccc2c(ccc3[nH]cnc32)c1	3	79*	2	2	13	7%
Cn1c2ccccc2c2cc(/C=N/NC(=O)c3cc(O)ccc3O)ccc21	2	61*	-1	-2	-1	9%
Cc1c(C(=O)O)cccc1-c1ccc(/C=N/Nc2ccc(Br)cc2)o1	-1	9	-3	-2	1	.
Cc1cc(SCC(=O)NC2(C#N)CCCCC2)nc2c(C)cccc12	0	.	.	-2	-1	.
NNc1nc(Nc2ccccc2)nc(Nc2ccccc2)n1	0	-23	0	-3	1	.
Cc1nn(-c2ccccc2)c(N2CCCC2)c1/C=N/Nc1ccc(S(N)(=O)=O)cc1[N+](=O)[O-]	0	-4	-1	0	-1	.
Cc1ccc(-n2nnnc2SCC(=O)NC2CC2)cc1C	-1	7	1	-1	1	.
CCN1CCN(c2ncnc3sc(C)c(-c4ccccc4)c23)CC1	0	3	-3	12	0	.
O=C(Nc1ccc(F)cc1)C(=O)c1c(O)[nH]c2ccc([N+](=O)[O-])cc12	10	57*	-3	-1	1	7%
O=[N+]([O-])c1ccc(O)c(/C=N/n2c(-c3ccccc3)n[nH]c2=S)c1	9	57*	-3	28	6	7%
